Measured values: ChEMBL document CHEMBL4513216, “Probing the Open Global Health Chemical Diversity Library for Multistage-Active Starting Points for Next-Generation Antimalarials” (ACS Infect Dis, 2020)

Experiment: Toxicity liver stage against HepG2, at 10uM
Assay type: cell-based
Parameters: test concentration 10 uM, cell line HepG2-A16-CD81EGFP
Details: human, HepG2-A16-CD81EGFP cells; read-out: INHIBITION
How it was run: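 Uninfected HepG2-A16-CD81EGFP cells, 3 × 10^3 per well, 1536-well, plated on prespotted compound at 10 μM final, parasite-free screening media added to match infected plates; puromycin 10 μM positive, DMSO 0.5% negative; run in parallel with 48 h PbLuc assay at 37 °C, 5% CO2; viability by CellTiter-Glo luminescence, normalized to controls.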

Row | Structure (SMILES) | cytotoxicity at 10 µM
1 | CCc1nc(C)sc1CN1CC[C@@](O)(C2CC2)[C@H](C)C1 | -10.3%
2 | COc1ccc2nc3n(c2c1)[C@@H](CNC(=O)c1cncnc1)COC3 | 0.488%
3 | Cc1cc(C)n(CCC(=O)N2CCC(c3nc(C(C)C)no3)CC2)n1 | -16.1%
4 | CC(Nc1cccc2c1OCCO2)C(=O)NC(N)=O (centres undefined) | 2.76%
5 | CN(C(=O)NC1CC1)C1CCN(c2ccc(Cl)cc2)CC1 | -8.39%
6 | CC(NC(=O)NCCCN(C)S(C)(=O)=O)c1cccnc1 (centres undefined) | -12.5%
7 | Cc1ccc(CN2CCC[C@@H]3CN(C(=O)c4ccco4)C[C@@H]32)o1 | 8.83%
8 | Cc1ncsc1-c1nnc(C2CCN(Cc3cccc(F)c3F)CC2)o1 | -15.8%
9 | CC(O)CN(Cc1cccc(C(=O)N(C)C)c1)c1ccccc1 (centres undefined) | 2.45%
10 | Cc1nonc1CN(C)c1nc(-c2ccco2)nc2c1CCN(C)CC2 | -0.274%
11 | O=C(c1cccnc1)N1CCC2(CCN(C(=O)N3CCCC3)CC2)C1 | -103%
12 | Nc1no[n+]([O-])c1C(=O)NCc1ccccn1 | -2.02%
13 | CC(NC(=O)Cn1ccnc1)c1ccc(OCC2CC2)c(F)c1 (centres undefined) | 0.99%
14 | COc1cc(CN2CC(=O)N(c3ccc(C)cc3)CC2C)cc(OC)c1 (centres undefined) | 1.28%
15 | CCCN1CCN(S(=O)(=O)c2ccccc2OC)[C@H]2CS(=O)(=O)C[C@H]21 | -3.56%
16 | COc1ccc2c(c1)CCCN2C(=O)CN1CCOC(CN(C)C)C1 (centres undefined) | -2.93%
17 | CCOc1ccccc1OC1CCN(C(=O)c2nc(=O)[nH][nH]2)CC1 | -9.75%
18 | CCOC(=O)CCC(=O)N1CCC(Oc2ncccc2Cl)CC1 | -5.57%
19 | Cc1ncccc1NC(=O)[C@H]1C[C@@H]2CCN(Cc3nccs3)C[C@@H]2O1 | 0.976%
20 | Cc1noc(-c2ccnc(Oc3cccc(CN4CCCC4)c3F)c2)n1 | -7.07%
21 | Cc1nnc(SCCC(=O)N(C)Cc2ccc(F)cc2Cl)[nH]1 | 11.4%
22 | CC(C)C(=O)N1CCC12CCCN(C(=O)c1ccccc1)C2 (centres undefined) | 6.8%

Row | Structure (SMILES) | cytotoxicity at 10 µM
23 | COc1ccc(C2CC(=O)Nc3c2nc2n3CCCC2)cc1OC (centres undefined) | -8.41%
24 | CCC(CC)C(=O)N1CCN(Cc2cc(=O)c3ccccc3[nH]2)CC1 | -9.55%
25 | COc1cc(CCC(=O)NCC2CCCN2C)ccc1OCC(F)(F)F (centres undefined) | -5.99%
26 | Cc1ccc(NC2CCN(C(=O)Cc3cccs3)CC2)nn1 | -6.8%
27 | CCn1c(C)nnc1CN(C)C1CCN(CCS(=O)(=O)CC)C1 (centres undefined) | -1.17%
28 | CCc1nc(N)sc1C(=O)N1CCCC(CCc2ccccc2C)C1 (centres undefined) | 6.46%
29 | CNS(=O)(=O)c1ccc(C(=O)N2CCCC2c2ccccc2C)o1 (centres undefined) | -6.23%
30 | Cc1ccc(C(=O)NCC(O)CN2CCCC2=O)cc1Cl (centres undefined) | -8.69%
31 | c1ccc(N2CCOCC3(CCCN(c4nccs4)C3)C2)nc1 (centres undefined) | -104%
32 | O=C(NCC1CCOC1)c1cc(-c2ccc(Cl)cc2)n[nH]1 (centres undefined) | -14%
33 | O=C(C1CCC1)N1C[C@@H]2CN(Cc3ccncc3)C(=O)[C@@H]2C1 | -113%
34 | CC(=O)Nc1cc(C(C)(C)C)sc1C#N | 10.3%
35 | Cc1nc(CCCNC(=O)[C@H]2CNC[C@@H](C(=O)N3CCCC3)C2)sc1C | -132%
36 | O=C(O)CSc1nnc(-c2ccn[nH]2)n1-c1cccc(C(F)(F)F)c1 | 0.34%
37 | O=C(C1CCCN1Cc1nc(-c2ccco2)no1)N1CCSCC1 (centres undefined) | -5.8%
38 | CN(Cc1ccn[nH]1)Cc1c[nH]nc1-c1ccc(F)cc1 | -6.41%
39 | Cc1cc(NC(=O)c2ccc(C)c(F)c2)[nH]n1 | -42.1%
40 | Cc1cc(C)cc(OCC(=O)N2CCCN(CC(N)=O)CC2)c1 | 0.821%
41 | CC(C)N(C)S(=O)(=O)N(Cc1cccs1)Cc1cccs1 | -45.2%
42 | Cc1ncsc1-c1cc(C(=O)NCCO)ccn1 | -6.58%
43 | COc1ccc(C(C)NCc2scnc2C)cc1Cn1cccn1 (centres undefined) | -3.53%
44 | CSc1ccccc1CN1C[C@@H]2CC[C@H]1CN(Cc1[nH]cnc1C)C2 | -8.96%
